Source: ChEMBL document CHEMBL1123589, “Phenylpiperazine-based radiopharmaceuticals for brain imaging. 3. Synthesis and evaluation of radioiodinated 1-alkyl-4-phenylpiperazines” (J Med Chem, 1987)

Key:
Conditions in all cases: in vivo
Rattus norvegicus [1] = test: The biodistribution of the [125I]-labeled compound in rats after intravenous injection was evaluated in kidney at 0.25 hr; value ranges from 0.31-0.38 (ID.kg/g); format: ADME, organism-based
Method in brief: (§1)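 Male Sprague-Dawley rats (250–300 g), under ether anesthesia, given 10–15 μCi of the NCA ¹²⁵I-labeled agent iv in 0.1 mL saline. Groups of N = 3 were killed at 0.25, 1 or 4 h. Blood and tissues were removed, weighed and counted in a γ-well scintillation counter. Values are mean % ID·kg/g (range).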

Rattus norvegicus [2] = test: The biodistribution of the [125I]-labeled compound in rats after intravenous injection was evaluated in heart at 1.00 hrs; value ranges from 0.11-0.13 (ID.kg/g); format: ADME, organism-based
Method in brief: (§2)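 Male Sprague-Dawley rats (250–300 g) under ether anesthesia were given an iv injection of no-carrier-added 125I-labelled agent (10–15 μCi in 0.1 mL saline). The agent was iodinated with chloramine-T in acetate buffer and purified by C-18 HPLC. Groups of N = 3 were killed at 0.25, 1 and 4 h. Blood and tissues were weighed and γ-counted. Values are % ID·kg/g, mean (range).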

Rattus norvegicus [3] = test: The biodistribution of the [125I]-labeled compound in rats after intravenous injection was evaluated in muscle at 1.00 hrs; value ranges from 0.03-0.05 (ID.kg/g); format: ADME, organism-based, Muscle tissue
Method in brief: (§3)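 Male Sprague-Dawley rats (250–300 g) under ether anesthesia given iv 0.1 mL saline containing 10–15 μCi of NCA ¹²⁵I-labeled agent (chloramine-T iodination, HPLC-purified). Groups of 3 killed at 0.25, 1 and 4 h. Blood and tissues excised, weighed and γ-counted. Values are mean (range) of % injected dose × body mass (kg) per gram of tissue.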

Rattus norvegicus [4] = test: The biodistribution of the [125I]-labeled compound in rats after intravenous injection was evaluated in brain at 4.00 hrs (ID.kg/g); format: ADME, organism-based; method in brief: as §2
Rattus norvegicus [5] = test: The biodistribution of the [125I]-labeled compound in rats after intravenous injection was evaluated in lung at 1.00 hrs (ID.kg/g); format: ADME, organism-based; method in brief: as §1
Rattus norvegicus [6] = test: The biodistribution of the [125I]-labeled compound in rats after intravenous injection was evaluated in muscle at 4.00 hrs (ID.kg/g); format: ADME, organism-based, Muscle tissue; method in brief: as §3
Rattus norvegicus [7] = test: The biodistribution of the [125I]-labeled compound in rats after intravenous injection was evaluated in thyroid at 4.00 hrs; value ranges from 2.48-3.53 (ID.kg/g); format: ADME, organism-based, Thyroid gland; method in brief: as §3
Rattus norvegicus [8] = test: The biodistribution of the [125I]-labeled compound in rats after intravenous injection was evaluated in brain at 1.00 hrs; (ID.kg/g); format: ADME, organism-based; method in brief: as §2
Rattus norvegicus [9] = test: The biodistribution of the [125I]-labeled compound in rats after intravenous injection was evaluated in liver at 4.00 hrs; value ranges from 0.19-0.21 (ID.kg/g); format: ADME, organism-based; method in brief: as §1
Rattus norvegicus [10] = test: The biodistribution of the [125I]-labeled compound in rats after intravenous injection was evaluated in fat at 1.00 hrs; value ranges from 0.08-0.12 (ID.kg/g); format: ADME, organism-based, Adipose tissue; method in brief: as §2
Rattus norvegicus [11] = test: The biodistribution of the [125I]-labeled compound in rats after intravenous injection was evaluated in kidney at 4.00 hrs; value ranges from 0.14-0.21 (ID.kg/g); format: ADME, organism-based; method in brief: as §1
Rattus norvegicus [12] = test: The biodistribution of the [125I]-labeled compound in rats after intravenous injection was evaluated in muscle at 0.25 hrs; value ranges from 0.06-0.07 (ID.kg/g); format: ADME, organism-based, Muscle tissue; method in brief: as §3
Rattus norvegicus [13] = test: The biodistribution of the [125I]-labeled compound in rats after intravenous injection was evaluated in adrenal at 1.00 hrs; value ranges from 0.12-0.19 (ID.kg/g); format: ADME, organism-based; method in brief: as §2
Rattus norvegicus [14] = test: The biodistribution of the [125I]-labeled compound in rats after intravenous injection was evaluated in lung at 4.00 hrs (ID.kg/g); format: ADME, organism-based; method in brief: as §1
Rattus norvegicus [15] = test: The biodistribution of the [125I]-labeled compound in rats after intravenous injection was evaluated in thyroid at 1.00 hrs value ranges from 2.04-2.76( ID.kg/g); format: ADME, organism-based, Thyroid gland; method in brief: as §3
Rattus norvegicus [16] = test: The biodistribution of the [125I]-labeled compound in rats after intravenous injection was evaluated in adrenal at 4.00 hrs; value ranges from 0.11-0.13 (ID.kg/g); format: ADME, organism-based; method in brief: as §2
Rattus norvegicus [17] = test: The biodistribution of the [125I]-labeled compound in rats after intravenous injection was evaluated in liver at 0.25 hr; value ranges from 0.24-0.40 (ID.kg/g); format: ADME, organism-based; method in brief: as §1
Rattus norvegicus [18] = test: The biodistribution of the [125I]-labeled compound in rats after intravenous injection was evaluated in adrenal at 0.25 hrs; value ranges from 0.22-0.37 (ID.kg/g); format: ADME, organism-based; method in brief: as §2
Rattus norvegicus [19] = test: The biodistribution of the [125I]-labeled compound in rats after intravenous injection was evaluated in liver at 1.00 hrs; value ranges from 0.27-0.47 (ID.kg/g); format: ADME, organism-based; method in brief: as §1
Rattus norvegicus [20] = test: The biodistribution of the [125I]-labeled compound in rats after intravenous injection was evaluated in heart at 4.00 hrs; value ranges from 0.12-0.14 (ID.kg/g); format: ADME, organism-based; method in brief: as §1
Rattus norvegicus [21] = test: The biodistribution of the [125I]-labeled compound in rats after intravenous injection was evaluated in lung at 0.25 hrs (ID.kg/g); format: ADME, organism-based; method in brief: as §1
Rattus norvegicus [22] = test: The biodistribution of the [125I]-labeled compound in rats after intravenous injection was evaluated in kidney at 1.00 hrs; value ranges from 0.28-0.33 (ID.kg/g); format: ADME, organism-based; method in brief: as §1
Rattus norvegicus [23] = test: The biodistribution of the [125I]-labeled compound in rats after intravenous injection was evaluated in blood at 4.00 hrs (ID.kg/g); format: ADME, organism-based; method in brief: as §2
Rattus norvegicus [24] = test: The biodistribution of the [125I]-labeled compound in rats after intravenous injection was evaluated in blood at 0.25 hrs (ID.kg/g); format: ADME, organism-based; method in brief: as §2
Rattus norvegicus [25] = test: The biodistribution of the [125I]-labeled compound in rats after intravenous injection was evaluated in fat at 4.00 hrs; value ranges from 0.06-0.07 (ID.kg/g); format: ADME, organism-based, Adipose tissue; method in brief: as §2
Rattus norvegicus [26] = test: The biodistribution of the [125I]-labeled compound in rats after intravenous injection was evaluated in blood at 1.00 hrs (ID.kg/g); format: ADME, organism-based; method in brief: as §2
Rattus norvegicus [27] = test: The biodistribution of the [125I]-labeled compound in rats after intravenous injection was evaluated in brain at 0.25 hrs; value ranges from 0.19-0.26 (ID.kg/g); format: ADME, organism-based
Rattus norvegicus [28] = test: The biodistribution of the [125I]-labeled compound in rats after intravenous injection was evaluated in thyroid at 0.25 hrs (ID.kg/g); format: ADME, organism-based, Thyroid gland; method in brief: as §3
Rattus norvegicus [29] = test: The biodistribution of the [125I]-labeled compound in rats after intravenous injection was evaluated in fat at 0.25 hr; value ranges from 0.07-0.09 (ID.kg/g); format: ADME, organism-based, Adipose tissue; method in brief: as §2
Rattus norvegicus [30] = test: The biodistribution of the [125I]-labeled compound in rats after intravenous injection was evaluated in heart at 0.25 hrs; value ranges from 0.10-0.11 (ID.kg/g); format: ADME, organism-based; method in brief: as §2

`CN1CCN(c2ccc(I)cc2)CC1` was tested, and the Biodistribution (Rattus norvegicus [1]) was 0.38%, the Biodistribution (Rattus norvegicus [2]) was 0.13% and the Biodistribution (Rattus norvegicus [3]) was 0.05%. It also gave a Biodistribution (Rattus norvegicus [4]) of 0.05%, a Biodistribution (Rattus norvegicus [5]) of 0.2% and a Biodistribution (Rattus norvegicus [6]) of 0.02 %ID·kg/g. The Biodistribution (Rattus norvegicus [7]) was 3.53%, the Biodistribution (Rattus norvegicus [8]) was 0.05% and the Biodistribution (Rattus norvegicus [9]) was 0.21%. For the same compound, the Biodistribution (Rattus norvegicus [10]) was 0.12%, the Biodistribution (Rattus norvegicus [11]) was 0.21% and the Biodistribution (Rattus norvegicus [12]) was 0.07%. The Biodistribution (Rattus norvegicus [13]) was 0.19%, the Biodistribution (Rattus norvegicus [14]) was 0.09% and the Biodistribution (Rattus norvegicus [15]) was 2.76%. The Biodistribution (Rattus norvegicus [16]) was 0.13%, the Biodistribution (Rattus norvegicus [17]) was 0.4% and the Biodistribution (Rattus norvegicus [18]) was 0.37%. It also gave a Biodistribution (Rattus norvegicus [19]) of 47%, a Biodistribution (Rattus norvegicus [20]) of 0.14% and a Biodistribution (Rattus norvegicus [21]) of 0.22%. For the same compound, the Biodistribution (Rattus norvegicus [22]) was 0.33%, the Biodistribution (Rattus norvegicus [23]) was 0.02 % ID·kg/g and the Biodistribution (Rattus norvegicus [24]) was 0.04 % ID·kg/g. For the same compound, the Biodistribution (Rattus norvegicus [25]) was 0.07%, the Biodistribution (Rattus norvegicus [26]) was 0.04% and the Biodistribution (Rattus norvegicus [27]) was 0.26%. The Biodistribution (Rattus norvegicus [28]) was 0.96%, the Biodistribution (Rattus norvegicus [29]) was 0.09% and the Biodistribution (Rattus norvegicus [30]) was 0.11%.
